# Data from ChEMBL document CHEMBL1137992, “Long hydrocarbon chain keto diols and diacids that favorably alter lipid disorders in vivo” (J Med Chem, 2004).
# Experiments:
# [1] = system: Rattus norvegicus; experiment: Percentage change of non-HDL cholesterol levels in obese female Zucker rats after 1 week of pre-treatment at a dose of 100 mg/kg/day; type: functional
# Procedure, shortened: (§1)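 Female Zucker fatty rats [Crl:(Zuc)-faBR], 10–12 weeks old (400–500 g), acclimated 7 days and fed rodent chow. Dosed once daily by oral gavage in 20% EtOH/80% PEG-200 (v/v), at 0.25% of body weight, for 2 weeks. Blood taken after a 6-h fast: orbital plexus before dosing and at day 7, cardiac puncture at day 14. Serum lipoprotein cholesterol measured by Superose 6 gel filtration with on-line cholesterol detection. Values are % change from pretreatment, mean ± SEM.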
# [2] = system: Rattus norvegicus; experiment: Percentage change of triglycerides in obese female Zucker rats after 2 weeks of pre-treatment at a dose of 100 mg/kg/day; type: functional; procedure, shortened: as §1
# [3] = system: Rattus norvegicus; experiment: Percentage change of non-HDL cholesterol levels in obese female Zucker rats after 2 weeks of pre-treatment at a dose of 100 mg/kg/day; type: functional; procedure, shortened: as §1
# [4] = system: Rattus norvegicus; experiment: Percentage change of HDL cholesterol levels in obese female Zucker rats after 1 week of pre-treatment at a dose of 100 mg/kg/day; type: functional
# Procedure, shortened: (§2)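 Obese female Zucker fatty rats were gavaged once daily with 30 or 100 mg/kg/day in 20% EtOH/80% PEG-200 for 2 weeks. Sera were collected after a 6 h fast, before dosing, at 1 week (orbital plexus) and at 2 weeks (cardiac puncture). HDL-C was total cholesterol multiplied by HDL area fraction from gel-filtration lipoprotein profiles. Reported as % change from pretreatment ± SEM.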
# [5] = system: Rattus norvegicus; experiment: Percentage change of HDL cholesterol levels in obese female Zucker rats after 2 weeks of pre-treatment at a dose of 100 mg/kg/day; type: functional; procedure, shortened: as §2
# [6] = system: Rattus norvegicus; experiment: Percentage change of triglycerides in obese female Zucker rats after 1 week of pre-treatment at a dose of 100 mg/kg/day; type: functional; procedure, shortened: as §1
# [7] = Concentration required for inhibition of lipid synthesis in primary cultures of rat hepatocytes at 300 uM; not active; type: functional; conditions: Hepatocyte
# Procedure, shortened: (§3)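 Primary hepatocytes from male Sprague-Dawley rats (Seglen isolation), plated at 1.5×10^5 cells/cm² on collagen in serum-containing DMEM, switched to serum-free medium after 4 h, grown overnight to monolayers. Cells incubated 4 h with 0.25 μCi [1-14C]acetate/well (1 Ci/mol final) plus 0, 1, 3, 10, 30, 100 or 300 μM compound. Lipids extracted into scintillant and counted; IC50 taken from lipid synthesis rates.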
# [8] = Concentration required for inhibition of lipid synthesis in primary cultures of rat hepatocytes; value ranges from 100-300 uM; type: functional, cell-based; conditions: Hepatocyte; procedure, shortened: as §3
# [9] = system: Rattus norvegicus; experiment: Percentage change of non-HDL cholesterol levels in obese female Zucker rats after 1 week of pre-treatment at a dose of 30 mg/kg/day; type: functional; procedure, shortened: as §1
# [10] = system: Rattus norvegicus; experiment: Percentage change of non-HDL cholesterol levels in obese female Zucker rats after 2 weeks of pre-treatment at a dose of 30 mg/kg/day; type: functional; procedure, shortened: as §1
# [11] = system: Rattus norvegicus; experiment: Percentage change of HDL cholesterol levels in obese female Zucker rats after 2 weeks of pre-treatment at a dose of 30 mg/kg/day; type: functional; procedure, shortened: as §2
# [12] = system: Rattus norvegicus; experiment: Percentage change of triglycerides in obese female Zucker rats after 2 weeks of pre-treatment at a dose of 30 mg/kg/day; type: functional; procedure, shortened: as §1
# [13] = system: Rattus norvegicus; experiment: Percentage change of triglycerides in obese female Zucker rats after 1 week of pre-treatment at a dose of 30 mg/kg/day; type: functional; procedure, shortened: as §1
# [14] = system: Rattus norvegicus; experiment: Percentage change of HDL cholesterol levels in obese female Zucker rats after 1 week of pre-treatment at a dose of 30 mg/kg/day; type: functional; procedure, shortened: as §2
# [15] = Concentration required for inhibition of lipid synthesis in primary cultures of rat hepatocytes; value ranges from 3-10 uM; type: functional, cell-based; conditions: Hepatocyte; procedure, shortened: as §3
# [16] = Concentration required for inhibition of lipid synthesis in primary cultures of rat hepatocytes; type: functional, cell-based; conditions: Hepatocyte; procedure, shortened: as §3
# [17] = system: Rattus norvegicus; experiment: Percentage change of triglycerides in obese female Zucker rats after 2 weeks of pre-treatment at a dose of 59 mg/kg/day; type: functional; procedure, shortened: as §1
# [18] = system: Rattus norvegicus; experiment: Percentage change of non-HDL cholesterol levels in obese female Zucker rats after 2 weeks of pre-treatment at a dose of 59 mg/kg/day; type: functional; procedure, shortened: as §1
# [19] = system: Rattus norvegicus; experiment: Percentage change of HDL cholesterol levels in obese female Zucker rats after 2 weeks of pre-treatment at a dose of 59 mg/kg/day; type: functional
# [20] = system: Rattus norvegicus; experiment: Percentage change of triglycerides in obese female Zucker rats after 1 week of pre-treatment at a dose of 59 mg/kg/day; type: functional; procedure, shortened: as §1
# [21] = system: Rattus norvegicus; experiment: Percentage change of HDL cholesterol levels in obese female Zucker rats after 1 week of pre-treatment at a dose of […]; type: functional
# [22] = system: Rattus norvegicus; experiment: Percentage change of non-HDL cholesterol levels in obese female Zucker rats after 1 week of pre-treatment at a dose of 59 mg/kg/day; type: functional; procedure, shortened: as §1
# [23] = system: Rattus norvegicus; experiment: Percentage change of non-HDL cholesterol levels in obese female Zucker rats after 1 week of treatment at a dose of 100 mg/kg/day; type: functional; conditions: in the assay text read “30 mg/kg/day” for “100 mg/kg/day”; procedure, shortened: as §1
SMILES,Change [1] [%],Change [2] [%],Change [3] [%],Change [4] [%],Change [5] [%],Change [6] [%],IC50 [16] [µM],also measured
CC(C)Cc1ccc(C(C)(CO)CCCCC(=O)CCCCC(C)(CO)c2ccc(CC(C)C)cc2)cc1 (stereo unspecified),27,-15,34,-5,6,-10,,inhibition at 300 µM [7]: < 50%
CC(CO)(CCCCC(=O)CCCCC(C)(CO)c1ccccc1)c1ccccc1 (stereo unspecified),,,,,,,,IC50 [8]: < 300 µM; Change [9]: -30%; Change [10]: 31%; Change [11]: -27%; Change [12]: 21%; Change [13]: -25%; Change [14]: 0%
CC(C)(CO)CCCCC(=O)CCCC(C)(C)CO,-26,-12,4,47,48,-40,,IC50 [15]: < 10 µM
CC(C)(CO)CCCCC(=O)CCCCC(C)(CO)c1ccccc1 (stereo unspecified),,,,,,,1,Change [9]: 17%; Change [10]: -8%; Change [11]: -5%; Change [12]: -8%; Change [13]: 18%; Change [14]: -18%
Cc1ccc(C(C)(CCCCC(=O)CCCCC(C)(C(=O)O)c2ccc(C)cc2)C(=O)O)cc1 (stereo unspecified),,,,,,,,IC50 [8]: < 300 µM; Change [9]: 0%; Change [10]: 47%; Change [11]: 10%; Change [12]: 12%; Change [13]: -11%; Change [14]: 0%
CC(C)(CO)Cc1cccc(C(=O)c2cccc(CC(C)(C)CO)c2)c1,-14,-8,-5,1,-11,-29,52,
CC(C)(CCCCCCCC(=O)CCCCCCCC(C)(C)C(=O)O)C(=O)O,-81,-63,-45,44,86,-85,5,
CC(CCCC(=O)CCCC(C)(C(=O)O)c1ccccc1)(C(=O)O)c1ccccc1 (stereo unspecified),36,27,65,-4,12,10,,inhibition at 300 µM [7]: < 50%
CC(C)(CCCCCC(=O)CCCCC(C)(C)C(=O)O)C(=O)O,-30,-62,-51,240,72,-65,3,
CC(C)(CCCCC(=O)CCCC(C)(C)C(=O)O)C(=O)O,,,,,,,8,Change [9]: -17%; Change [10]: 93%; Change [11]: 4%; Change [12]: 23%; Change [13]: -2%; Change [14]: 7%
CC(C)(CCCCCCC(=O)CCCCCCC(C)(C)C(=O)O)C(=O)O,,,,,,,9,
CC(CO)(CCCCCC(=O)CCCCCC(C)(CO)c1ccccc1)c1ccccc1 (stereo unspecified),29,1,9,2,10,24,93,
CC(C)(CO)CCCC(=O)CCCC(C)(C)CO,-22,10,28,24,2,-31,27,
CC(C)(CO)CCCCCC(=O)CCCCCC(C)(C)CO,-91,-92,-88,77,,-92,3,
CC(C)(Cc1cccc(C(=O)c2cccc(CC(C)(C)C(=O)O)c2)c1)C(=O)O,,,,,,,,Change [17]: 7%; Change [18]: 34%; Change [19]: 7%; Change [20]: -24%; Change [21]: 2%; Change [22]: -43%
CC(C)(CO)CCCCCCC(=O)CCCCCCC(C)(C)CO,,,,,,,2,Change [23]: -50%
CC(C)(CO)CCCCCC(=O)CCCCC(C)(C)CO,-70,-87,-78,78,78,-85,2,
Cc1ccc(C(C)(CO)CCCCC(=O)CCCCC(C)(CO)c2ccc(C)cc2)cc1 (stereo unspecified),,,,,,,,IC50 [8]: < 300 µM; Change [9]: 61%; Change [10]: 46%; Change [11]: -2%; Change [12]: 0%; Change [13]: 15%; Change [14]: -3%
CC(CCCCC(=O)CCCCC(C)(C(=O)O)c1ccccc1)(C(=O)O)c1ccccc1 (stereo unspecified),36,-8,79,43,45,-36,,inhibition at 300 µM [7]: < 50%
CC(C)Cc1ccc(C(C)(CCCCC(=O)CCCCC(C)(C(=O)O)c2ccc(CC(C)C)cc2)C(=O)O)cc1 (stereo unspecified),-40,-66,-44,11,62,-63,,IC50 [8]: < 300 µM
CC(CO)(CCCC(=O)CCCC(C)(CO)c1ccccc1)c1ccccc1 (stereo unspecified),-18,-17,-32,-14,-11,-20,,IC50 [8]: < 300 µM
CC(C)OC(=O)C(C)(C)Oc1ccc(C(=O)c2ccc(Cl)cc2)cc1 [FENOFIBRATE],19.8,-8,11.6,-41,-14,6,,
CCCCCCCCCCCCCCSCC(=O)O [TETRADECYLTHIOACETIC ACID],,,,,,,43,
